Assay results reported in article PMC9064899 (The FEBS journal, 2021).
Substitutions are numbered along the chain they refer to. Where “and” joins values, the source holds several entries; their conditions need not be identical. Equal entries are not always repeated.

Legend:
[1] = tested on: UBIAD1-deficient FIXgla-PC/HEK293 reporter cells; assay: VKD carboxylation of FIXgla-PC supported by K vitamins in UBIAD1-knockout cells; type: cell-based, human; details: UBIAD1-deficient (knockout) FIXgla-PC/HEK293 cells
In short: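 Ubiad1-knockout FIXgla-PC/HEK293 reporter cells were cultured for 24 h with increasing concentrations of vitamin K1, MK-4, vitamin K3, or menaquinones with 1–4 or 7 isoprene units. K vitamin stocks were made in polyethoxylated castor oil. Carboxylated FIXgla-PC was determined by ELISA, and half-maximal stimulation concentration (EC50) came from curve fitting. Mean ± SD.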

wild-type UBIAD1 = biological target: T1, wild-type UBIAD1 (Homo sapiens, UniProt Q9Y5Z9); assay: Cell-based UBIAD1 functional assay
T1 sequence (Q9Y5Z9 1-338): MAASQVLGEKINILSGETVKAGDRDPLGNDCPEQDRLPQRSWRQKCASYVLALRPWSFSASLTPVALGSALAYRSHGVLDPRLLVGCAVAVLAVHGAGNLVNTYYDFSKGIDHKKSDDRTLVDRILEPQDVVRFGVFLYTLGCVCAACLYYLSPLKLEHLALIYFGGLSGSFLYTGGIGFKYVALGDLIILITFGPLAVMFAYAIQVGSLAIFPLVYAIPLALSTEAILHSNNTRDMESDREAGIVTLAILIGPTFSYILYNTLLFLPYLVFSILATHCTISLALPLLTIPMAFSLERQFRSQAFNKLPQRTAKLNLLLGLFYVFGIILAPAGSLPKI
In short: (§1)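 Wild-type or mutant human UBIAD1 in pCI-neo was transiently transfected into Ubiad1-knockout FIXgla-PC/HEK293 cells (DMEM/F12, 10% FBS). […] After 24 h, carboxylated FIXgla-PC in the medium was measured by ELISA. Activity was normalized to wild type (100%), and EC50 came from a curve fit. Mean ± SD, n=3 independent experiments.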

UBIAD1 L67Q = biological target: T2, UBIAD1 L67Q (Homo sapiens, UniProt Q9Y5Z9, L67Q); assay: Cell-based UBIAD1 functional assay
T2 sequence (Q9Y5Z9 1-338 L67Q): T1 sequence (Q9Y5Z9 1-338) with L67Q
In short: as §1

UBIAD1 C147S = biological target: T3, UBIAD1 C147S (Homo sapiens, UniProt Q9Y5Z9); assay: Cell-based UBIAD1 functional assay; details: 1 μM vitamin K3
T3 sequence (Q9Y5Z9 2-338): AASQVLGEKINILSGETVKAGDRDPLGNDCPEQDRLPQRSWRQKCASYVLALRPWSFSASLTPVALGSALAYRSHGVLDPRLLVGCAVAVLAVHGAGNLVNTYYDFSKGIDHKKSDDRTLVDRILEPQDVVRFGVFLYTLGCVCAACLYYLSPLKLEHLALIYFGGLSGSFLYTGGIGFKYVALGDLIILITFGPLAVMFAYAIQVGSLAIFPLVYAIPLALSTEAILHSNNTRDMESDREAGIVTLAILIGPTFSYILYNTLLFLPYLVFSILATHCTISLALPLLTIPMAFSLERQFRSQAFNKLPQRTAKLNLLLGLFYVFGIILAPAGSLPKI
In short: as §1

UBIAD1 G177E = biological target: T4, UBIAD1 G177E (Homo sapiens, UniProt Q9Y5Z9, G177E); assay: Cell-based UBIAD1 functional assay
T4 sequence (Q9Y5Z9 1-338 G177E): T1 sequence (Q9Y5Z9 1-338) with G177E
In short: as §1

UBIAD1 D236A = biological target: T5, UBIAD1 D236A (Homo sapiens, UniProt Q9Y5Z9, D236A); assay: Cell-based UBIAD1 functional assay
T5 sequence (Q9Y5Z9 1-338 D236A): T1 sequence (Q9Y5Z9 1-338) with D236A
In short: as §1

UBIAD1 D240N = biological target: T6, UBIAD1 D240N (Homo sapiens, UniProt Q9Y5Z9, D240N); assay: Cell-based UBIAD1 functional assay
T6 sequence (Q9Y5Z9 1-338 D240N): T1 sequence (Q9Y5Z9 1-338) with D240N
In short: as §1

SMILES: CC1=CC(=O)c2ccccc2C1=O [vitamin K3, menadione]
- support of VKD carboxylation of reporter protein [1]: fails to carboxylate the reporter protein
- EC50 (wild-type UBIAD1): 3.7 ± 0.4 nM
- Vitamin K-dependent carboxylation Activity ± SD (wild-type UBIAD1; WT, 1 μM vitamin K3, WT normalized to 100%): 100 ± 2.4%
- EC50 (UBIAD1 L67Q): 3.8 ± 0.8 nM
- Vitamin K-dependent carboxylation Activity ± SD (UBIAD1 L67Q; L67Q, 1 μM vitamin K3): 40.7 ± 2%
- Vitamin K-dependent carboxylation Activity ± SD (UBIAD1 C147S): 100.5 ± 3.7%
- EC50 (UBIAD1 G177E): 3.7 ± 0.5 nM
- Vitamin K-dependent carboxylation Activity ± SD (UBIAD1 G177E; G177E, 1 μM vitamin K3): 117.1 ± 4.5%
- EC50 (UBIAD1 D236A): 90 ± 17.6 nM
- Vitamin K-dependent carboxylation Activity ± SD (UBIAD1 D236A; D236A, 1 μM vitamin K3): 32% and 32.5 ± 0.9%
- EC50 (UBIAD1 D240N): 11.2 ± 1.5 nM
- Vitamin K-dependent carboxylation Activity ± SD (UBIAD1 D240N; D240N, 1 μM vitamin K3): 107.8 ± 2.5%
